# Shown are actives, neighbours in structure and some others; about 2.6% of the full set was active somewhere.
# Apaf-1 inh – inhibitors of human Apaf-1 apoptosome, primary screen, biochemical, DEVD-Rh110 fluorescence, uHTS; Apoptotic protease-activating factor 1 (Homo sapiens), O14727; reconstituted apoptosome caspase-3 activity; inhibition, % at 20 µM; actives 0.71% (n = 330,000); active means inhibition of at least 40% at 20 µM;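 further: plate controls were DMSO wells for no effect and DEVD-CHO caspase inhibitor wells for full effect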
#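 Medium: Hepes buffer, pH 7.5 / System: biochemical Apaf-1 apoptosome reconstitution / Measured by: Rh110 fluorescence, excitation 480 nm, emission 540 nm / Times: compound with Apaf-1, dATP, procaspase-3 30 min, then 50 min reaction, room temperature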
# PRMT1 inh – PRMT1 methyltransferase inhibitors, primary screen, biochemical, fluorescence polarization; actives 1.3% (n = 370,000); inhibition, % at 2.79 µM; AID 652257, 2013; Protein arginine N-methyltransferase 1 (Homo sapiens), Q99873; recombinant PRMT1, activity-based probe fluorescence polarization;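 active means inhibition above about 21% made by adding two undisclosed values, limit read from the data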
# Target sequence (Q99873 whole entry, looked up): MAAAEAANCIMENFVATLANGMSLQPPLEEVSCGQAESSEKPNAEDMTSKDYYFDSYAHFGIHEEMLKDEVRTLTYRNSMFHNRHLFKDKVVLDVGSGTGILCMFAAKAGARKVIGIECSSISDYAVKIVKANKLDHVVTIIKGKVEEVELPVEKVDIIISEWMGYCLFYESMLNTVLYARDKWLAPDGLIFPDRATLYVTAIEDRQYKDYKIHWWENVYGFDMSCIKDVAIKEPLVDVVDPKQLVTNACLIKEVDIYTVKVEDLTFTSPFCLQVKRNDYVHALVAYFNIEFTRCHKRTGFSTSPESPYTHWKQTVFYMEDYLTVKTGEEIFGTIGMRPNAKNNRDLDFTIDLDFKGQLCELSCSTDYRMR
# TDP2 inh – human TDP2 enzyme inhibitors, primary screen, biochemical, epi absorbance, recombinant enzyme | Tyrosyl-DNA phosphodiesterase 2 (Homo sapiens), O95551 | T5PNP hydrolysis, p-nitrophenol absorbance 415 nm | inhibition, % at 12.8 µM | actives 0.34% (n = 370,000) | AID 720702, 2013;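 active means inhibition above the mean of all tested compounds plus 3 SD, set per campaign, cut at about 25% in these data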;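 further: 0% = DMSO with enzyme and 100% = buffer with substrate but no TDP2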
#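 System – recombinant human TDP2 · Quantity – TDP2 enzyme at 120 nM final · Doses – single concentration, 12.8 µM nominal, with 1% DMSO · Incubation – 2 h at 37 °C · Measured by – epi absorbance of p-nitrophenol freed from T5PNP by hydrolysis · Read-out – % inhibition relative to enzyme-containing and enzyme-free wells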
# GSTO1 inh – inhibitors of recombinant GSTO1, primary screen, counter-screen for RBBP9 inhibitor project, biochemical, fluorescence polarization | inhibition, % at 5.96 µM | activity-based probe fluorescence polarization | Glutathione S-transferase omega-1 (Homo sapiens), P78417 | actives 1.1% (n = 300,000);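 active means inhibition above the campaign mean inhibition plus 3 SD, cut at about 35% in these data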;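 further: 0% = GSTO1-1 with DMSO and 100% = wells lacking GSTO1-1 enzyme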
# PAD4 FP inh – human PAD4 inhibitors, primary screen, biochemical, fluorescence polarization, 1536-well format | Protein-arginine deiminase type-4 (Homo sapiens), Q9UM07 | recombinant PAD4, RCA probe fluorescence polarization | inhibition, % at 6.36 µM | actives 0.41% (n = 330,000);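 active means percent inhibition above a cutoff equal to the mean of all tested compounds plus 3 SD, cut at about 15% in these data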;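 further: 0% = PAD4 with RCA probe and DMSO and 100% = probe without PAD4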
# GSTO1 inh conf – GSTO1 inhibitor hit confirmation, counter-screen for RBBP9 inhibitor project, biochemical, fluorescence polarization, triplicate. shares compounds with GSTO1 inh. recombinant GSTO1, probe fluorescence polarization. inhibition, % at 5.96 µM. actives 54% (n = 2,400);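 active means inhibition above the primary screen's cutoff, its mean inhibition plus 3 SD, cut at about 35% in these data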;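 further: loss of polarization as inhibitors block binding of rhodamine sulfonate ester activity probe; 0% = GSTO1 with DMSO and 100% = wells lacking GSTO1 enzyme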
# PAD4 FP conf – human PAD4 inhibitors, confirmation, biochemical, fluorescence polarization. shares compounds with PAD4 FP inh. recombinant PAD4, RCA probe fluorescence polarization. inhibition, % at 6.36 µM. actives 28% (n = 1,200). AID 488796, 2010;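 active means mean inhibition across replicates above the hit cutoff set by the earlier primary screen, cut at about 15% in these data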;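 further: inhibitors block active-site labeling by the probe so polarization falls; 0% = PAD4 with probe and DMSO and 100% = probe without PAD4 enzyme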
# Apaf-1 inh conf2 – Apaf-1 inhibitors, single-dose retest, confirmation, biochemical, fluorescence, DEVD-Rh110, 20 µM; inhibition, % at 20 µM; actives 25% (n = 1,800); shares compounds with Apaf-1 inh; reconstituted apoptosome, caspase-3 DEVD-Rh110 fluorescence;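 active means mean inhibition of at least 40% at 20 µM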;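 further: plate controls were DMSO wells for no effect and DEVD-CHO caspase inhibitor control wells for full effect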
# Rh110 quench – Rh110 fluorescence interference by putative Apaf-1 inhibitors, confirmation, artefact control for Apaf-1 inhibitor project, biochemical, 20 µM. shares compounds with Apaf-1 inh. quenched caspase reaction. activation (fluorescence interference), % at 20 µM. 1,800 tested, under 10 active. AID 504615, 2011;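 active means signal rise of 40% or more at 20 µM, treated as a fluorescence artifact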
# Fluor interf inh – fluorescence interference of Apaf-1 inhibitor hits, dose response, artefact control for Apaf-1 inhibitor project; 460 tested, under 10 active; shares compounds with Apaf-1 inh; fluorescence interference counterscreen, Apaf-1 assay format; IC50, µM; call rule not given here
# The depositor's hits bear a star; . = no result given.
SMILES,Apaf-1 inh,PRMT1 inh,TDP2 inh,GSTO1 inh,PAD4 FP inh,GSTO1 inh conf,Apaf-1 inh conf2,Rh110 quench,Fluor interf inh,others
CCN(C(=O)COC(=O)c1ccc(Sc2ncn[nH]2)c([N+](=O)[O-])c1)c1ccccc1C,.,3,4,.,.,.,.,.,.,
O=[N+]([O-])c1cc(Br)c(Nc2ccccc2)c([N+](=O)[O-])c1,15,-2,-12,13,18*,.,.,.,.,PAD4 FP conf=20*
CCCN(CCC)CCNC(=O)c1cc2c(-c3ccccc3F)nn(C)c2s1,9,1,9,-5,-4,.,.,.,.,
Cc1ccc(NC(=O)c2cccc(S(=O)(=O)N(C)c3ccccc3)c2)cc1S(=O)(=O)N1CCOCC1,17,0,10,-14,0,.,.,.,.,
C=CCOc1c(Cl)cc(CNc2ccc(N(C)C)cc2)cc1OC,64*,19,15,77*,25*,1,19,3,.,PAD4 FP conf=1
CC1=NN(c2ccc(Br)cc2)C(=O)/C1=C/c1cccs1,96*,-1,17,45*,12,17,19,0,.,
CCc1ccc(CNc2ccc(O)cc2)cc1,96*,.,.,86*,15*,4,41*,-1,>100,PAD4 FP conf=3
CCOc1ccccc1NC(=O)Cn1nc(-c2ccco2)ccc1=O,8,8,1,5,2,.,.,.,.,
O=C(NCCNC(=O)c1ccco1)c1ccc(Cl)c(Cl)c1,0,3,2,-6,-3,.,.,.,.,
Cc1cc2cc(CNC(=O)c3ccc(S(=O)(=O)N4CCCCC4)cc3)ccc2n1C,53*,6,-15,-2,31*,.,17,1,.,PAD4 FP conf=-3
COc1cccc(CNC(=O)[C@@H]2CCCN2C(=O)[C@H]2CCCCN2C(=O)c2cccs2)c1,.,2,5,.,.,.,.,.,.,
O=C(O)c1cccc(NC2=C(n3nnc4ccccc43)C(=O)c3ccccc3C2=O)c1,58*,1,22,62*,5,45*,64*,7,>100,
CCCC[n+]1ccn(-c2nc3ccccc3nc2[N-]S(=O)(=O)c2ccc(Br)cc2)c1,-13,3,7,8,2,.,.,.,.,
COCCNC(=O)c1c(N)n(CCC2=CCCCC2)c2nc3ccccc3nc12,63*,6,-5,42*,-11,4,34,15,.,
O=C(/C=C/c1ccc(F)cc1)c1ccc(N2CCOCC2)cc1,15,-2,5,13,0,.,.,.,.,
COc1ccc(Nc2ccc3c(c2)=NC2(CCCCC2)[N+]=3[O-])cc1,80*,8,-9,54*,8,31,70*,12,>100,
O=C1NC(=S)N/C1=C/c1cc2c(cc1[N+](=O)[O-])OCO2,88*,13,12,83*,-7,34,81*,1,>100,

# Assay outcomes: PubChem BioAssay, several laboratories
